Results taken from ChEMBL document CHEMBL2407075, “Sulphonamido-quinoxalines: search for anticancer agent” (Eur J Med Chem, 2013).

Tested on: NCI-H23
Test: Growth inhibition of human NCI-H23 cells at 10 uM after 48 hrs by sulforhodamine B assay
Type: functional
Details: NCI-H23, 48 h, read-out: GI
How it was run: (§1)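 Single-dose screen at 10 µM across the NCI 60 panel. Cells in RPMI 1640 with 5% FBS and 2 mM L-glutamine, plated at 5000–40,000/well and preincubated 24 h at 37 °C, 5% CO2. Drug in DMSO, 48 h exposure. Fixed with TCA, stained with SRB, A515 read. Percent growth is taken relative to untreated control, and inhibition is 100 minus growth.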

Structure (SMILES) | inhibition of growth at 10 µM [%]
CC(=S)NS(=O)(=O)c1ccc2nc(-c3ccccc3)c(-c3ccccc3)nc2c1 | 11.7

Tested on: PC-3
Test: Growth inhibition of human PC3 cells at 10 uM after 48 hrs by sulforhodamine B assay
Type: functional
Details: PC-3, 48 h, read-out: GI
How it was run: as §1

Structure (SMILES) | inhibition of growth at 10 µM [%]
CC(=S)NS(=O)(=O)c1ccc2nc(-c3ccccc3)c(-c3ccccc3)nc2c1 | 33.9

Tested on: OVCAR-3
Test: Growth inhibition of human OVCAR3 cells at 10 uM after 48 hrs by sulforhodamine B assay
Type: functional
Details: OVCAR-3, 48 h, read-out: GI
How it was run: as §1

Structure (SMILES) | inhibition of growth at 10 µM [%]
CC(=S)NS(=O)(=O)c1ccc2nc(-c3ccccc3)c(-c3ccccc3)nc2c1 | 1.94

Tested on: Malme-3M
Test: Growth inhibition of human MALME-3M cells at 10 uM after 48 hrs by sulforhodamine B assay
Type: functional
Details: read-out: GI
How it was run: as §1

Structure (SMILES) | inhibition of growth at 10 µM [%]
CC(=S)NS(=O)(=O)c1ccc2nc(-c3ccccc3)c(-c3ccccc3)nc2c1 | 2.85

Tested on: not listed separately
Test: Growth inhibition of human HCC2998 cells at 10 uM after 48 hrs by sulforhodamine B assay
Type: functional
Details: HCC 2998, 48 h, read-out: GI
How it was run: (§2)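 NCI-60 one-dose primary screen at a single 10 µM concentration. Cells in RPMI 1640 with 5% FBS, preincubated 24 h at 37 °C, 5% CO2. Drug exposure 48 h, then TCA fixation, SRB staining and absorbance at 515 nm. Percent growth calculated against time-zero and untreated control wells, then converted to percent growth inhibition.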

Structure (SMILES) | inhibition of growth at 10 µM [%]
CC(=S)NS(=O)(=O)c1ccc2nc(-c3ccccc3)c(-c3ccccc3)nc2c1 | 6.23

Tested on: KM12
Test: Growth inhibition of human KM12 cells at 10 uM after 48 hrs by sulforhodamine B assay
Type: functional
Details: KM12, 48 h, read-out: GI
How it was run: as §1

Structure (SMILES) | inhibition of growth at 10 µM [%]
CC(=S)NS(=O)(=O)c1ccc2nc(-c3ccccc3)c(-c3ccccc3)nc2c1 | 16.8

Tested on: ACHN
Test: Growth inhibition of human ACHN cells at 10 uM after 48 hrs by sulforhodamine B assay
Type: functional
Details: read-out: GI
How it was run: (§3)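 Single-dose NCI-60 prescreen at 10 µM for 48 h at 37 °C and 5% CO2, using cells grown in RPMI 1640 with 5% FBS and 2 mM glutamine. Protein was measured by SRB after TCA fixation: 10% final for adherent lines, 16% for suspension lines. Absorbance was read at 515 nm. Percent growth inhibition was obtained by subtracting percent growth from 100.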

Structure (SMILES) | inhibition of growth at 10 µM [%]
CC(=S)NS(=O)(=O)c1ccc2nc(-c3ccccc3)c(-c3ccccc3)nc2c1 | 16.6

Tested on: CCRF-CEM
Test: Growth inhibition of human CCRF-CEM cells at 10 uM after 48 hrs by sulforhodamine B assay
Type: functional
Details: read-out: GI
How it was run: as §3

Structure (SMILES) | inhibition of growth at 10 µM [%]
CC(=S)NS(=O)(=O)c1ccc2nc(-c3ccccc3)c(-c3ccccc3)nc2c1 | 24.8

Tested on: NCI-H460
Test: Growth inhibition of human NCI-H460 cells at 10 uM after 48 hrs by sulforhodamine B assay
Type: functional
Details: NCI-H460, 48 h, read-out: GI
How it was run: as §1

Structure (SMILES) | inhibition of growth at 10 µM [%]
CC(=S)NS(=O)(=O)c1ccc2nc(-c3ccccc3)c(-c3ccccc3)nc2c1 | 8.63

Tested on: SF-268
Test: Growth inhibition of human SF268 cells at 10 uM after 48 hrs by sulforhodamine B assay
Type: functional
Details: SF-268, 48 h, read-out: GI
How it was run: as §1

Structure (SMILES) | inhibition of growth at 10 µM [%]
CC(=S)NS(=O)(=O)c1ccc2nc(-c3ccccc3)c(-c3ccccc3)nc2c1 | 1.86

Tested on: RPMI-8226
Test: Growth inhibition of human RPMI8226 cells at 10 uM after 48 hrs by sulforhodamine B assay
Type: functional
Details: RPMI-8226, 48 h, read-out: GI
How it was run: as §1

Structure (SMILES) | inhibition of growth at 10 µM [%]
CC(=S)NS(=O)(=O)c1ccc2nc(-c3ccccc3)c(-c3ccccc3)nc2c1 | 39.6

Tested on: T47D
Test: Growth inhibition of human T47D cells at 10 uM after 48 hrs by sulforhodamine B assay
Type: functional
Details: read-out: GI
How it was run: as §1

Structure (SMILES) | inhibition of growth at 10 µM [%]
CC(=S)NS(=O)(=O)c1ccc2nc(-c3ccccc3)c(-c3ccccc3)nc2c1 | 40.6

Tested on: SK-MEL-2
Test: Growth inhibition of human SK-MEL-2 cells at 10 uM after 48 hrs by sulforhodamine B assay
Type: functional
Details: SK-MEL-2, 48 h, read-out: GI
How it was run: as §1

Structure (SMILES) | inhibition of growth at 10 µM [%]
CC(=S)NS(=O)(=O)c1ccc2nc(-c3ccccc3)c(-c3ccccc3)nc2c1 | 8.53

Tested on: SF-539
Test: Growth inhibition of human SF539 cells at 10 uM after 48 hrs by sulforhodamine B assay
Type: functional
Details: SF-539, 48 h, read-out: GI
How it was run: as §1

Structure (SMILES) | inhibition of growth at 10 µM [%]
CC(=S)NS(=O)(=O)c1ccc2nc(-c3ccccc3)c(-c3ccccc3)nc2c1 | 3.29

Tested on: HT-29
Test: Growth inhibition of human HT-29 cells at 10 uM after 48 hrs by sulforhodamine B assay
Type: functional
Details: HT-29, 48 h, read-out: GI
How it was run: as §2

Structure (SMILES) | inhibition of growth at 10 µM [%]
CC(=S)NS(=O)(=O)c1ccc2nc(-c3ccccc3)c(-c3ccccc3)nc2c1 | 21.5

Tested on: OVCAR-5
Test: Growth inhibition of human OVCAR5 cells at 10 uM after 48 hrs by sulforhodamine B assay
Type: functional
Details: OVCAR-5, 48 h, read-out: GI
How it was run: as §1

Structure (SMILES) | inhibition of growth at 10 µM [%]
CC(=S)NS(=O)(=O)c1ccc2nc(-c3ccccc3)c(-c3ccccc3)nc2c1 | 2.84

Tested on: UACC-62
Test: Growth inhibition of human UACC62 cells at 10 uM after 48 hrs by sulforhodamine B assay
Type: functional
Details: UACC-62, 48 h, read-out: GI
How it was run: as §1

Structure (SMILES) | inhibition of growth at 10 µM [%]
CC(=S)NS(=O)(=O)c1ccc2nc(-c3ccccc3)c(-c3ccccc3)nc2c1 | 20.7

Tested on: SK-MEL-5
Test: Growth inhibition of human SK-MEL-5 cells at 10 uM after 48 hrs by sulforhodamine B assay
Type: functional
Details: SK-MEL-5, 48 h, read-out: GI
How it was run: as §1

Structure (SMILES) | inhibition of growth at 10 µM [%]
CC(=S)NS(=O)(=O)c1ccc2nc(-c3ccccc3)c(-c3ccccc3)nc2c1 | 28.9

Tested on: MCF7
Test: Growth inhibition of human MCF7 cells at 10 uM after 48 hrs by sulforhodamine B assay
Type: functional
Details: MCF7, 48 h, read-out: GI
How it was run: as §1

Structure (SMILES) | inhibition of growth at 10 µM [%]
CC(=S)NS(=O)(=O)c1ccc2nc(-c3ccccc3)c(-c3ccccc3)nc2c1 | 11.8

Tested on: A498
Test: Growth inhibition of human A498 cells at 10 uM after 48 hrs by sulforhodamine B assay
Type: functional
Details: A498, 48 h, read-out: GI
How it was run: as §3

Structure (SMILES) | inhibition of growth at 10 µM [%]
CC(=S)NS(=O)(=O)c1ccc2nc(-c3ccccc3)c(-c3ccccc3)nc2c1 | 22.7

Tested on: SN12C
Test: Growth inhibition of human SN12C cells at 10 uM after 48 hrs by sulforhodamine B assay
Type: functional
Details: read-out: GI
How it was run: as §1

Structure (SMILES) | inhibition of growth at 10 µM [%]
CC(=S)NS(=O)(=O)c1ccc2nc(-c3ccccc3)c(-c3ccccc3)nc2c1 | 2.83

Tested on: CAKI-1
Test: Growth inhibition of human CAKI-1 cells at 10 uM after 48 hrs by sulforhodamine B assay
Type: functional
Details: CAKI-1, 48 h, read-out: GI
How it was run: as §3

Structure (SMILES) | inhibition of growth at 10 µM [%]
CC(=S)NS(=O)(=O)c1ccc2nc(-c3ccccc3)c(-c3ccccc3)nc2c1 | 5.83

Tested on: not listed separately
Test: Growth inhibition of human NCI-ADR-RES cells at 10 uM after 48 hrs by sulforhodamine B assay
Type: functional
Details: read-out: GI
How it was run: as §1

Structure (SMILES) | inhibition of growth at 10 µM [%]
CC(=S)NS(=O)(=O)c1ccc2nc(-c3ccccc3)c(-c3ccccc3)nc2c1 | 8.63

Tested on: HCT-15
Test: Growth inhibition of human HCT15 cells at 10 uM after 48 hrs by sulforhodamine B assay
Type: functional
Details: HCT-15, 48 h, read-out: GI
How it was run: as §2

Structure (SMILES) | inhibition of growth at 10 µM [%]
CC(=S)NS(=O)(=O)c1ccc2nc(-c3ccccc3)c(-c3ccccc3)nc2c1 | 26.2

Tested on: LOX IMVI
Test: Growth inhibition of human LOXIMVI cells at 10 uM after 48 hrs by sulforhodamine B assay
Type: functional
Details: read-out: GI
How it was run: as §1

Structure (SMILES) | inhibition of growth at 10 µM [%]
CC(=S)NS(=O)(=O)c1ccc2nc(-c3ccccc3)c(-c3ccccc3)nc2c1 | 12.2

Tested on: UO-31
Test: Growth inhibition of human UO31 cells at 10 uM after 48 hrs by sulforhodamine B assay
Type: functional
Details: UO-31, 48 h, read-out: GI
How it was run: as §1

Structure (SMILES) | inhibition of growth at 10 µM [%]
CC(=S)NS(=O)(=O)c1ccc2nc(-c3ccccc3)c(-c3ccccc3)nc2c1 | 10.6

Tested on: SR
Test: Growth inhibition of human SR cells at 10 uM after 48 hrs by sulforhodamine B assay
Type: functional
Details: read-out: GI
How it was run: as §1

Structure (SMILES) | inhibition of growth at 10 µM [%]
CC(=S)NS(=O)(=O)c1ccc2nc(-c3ccccc3)c(-c3ccccc3)nc2c1 | 41
